Positions count from the first letter of the chain named.
Experiments:
Test in all cases: spectral perturbation titration
Format in all cases: binding
nitrate reductase (NarB) [1] = biological target: T1, nitrate reductase (NarB) (Synechococcus elongatus, UniProt P39458, K144Q)
T1 sequence (P39458 15-729 K144Q): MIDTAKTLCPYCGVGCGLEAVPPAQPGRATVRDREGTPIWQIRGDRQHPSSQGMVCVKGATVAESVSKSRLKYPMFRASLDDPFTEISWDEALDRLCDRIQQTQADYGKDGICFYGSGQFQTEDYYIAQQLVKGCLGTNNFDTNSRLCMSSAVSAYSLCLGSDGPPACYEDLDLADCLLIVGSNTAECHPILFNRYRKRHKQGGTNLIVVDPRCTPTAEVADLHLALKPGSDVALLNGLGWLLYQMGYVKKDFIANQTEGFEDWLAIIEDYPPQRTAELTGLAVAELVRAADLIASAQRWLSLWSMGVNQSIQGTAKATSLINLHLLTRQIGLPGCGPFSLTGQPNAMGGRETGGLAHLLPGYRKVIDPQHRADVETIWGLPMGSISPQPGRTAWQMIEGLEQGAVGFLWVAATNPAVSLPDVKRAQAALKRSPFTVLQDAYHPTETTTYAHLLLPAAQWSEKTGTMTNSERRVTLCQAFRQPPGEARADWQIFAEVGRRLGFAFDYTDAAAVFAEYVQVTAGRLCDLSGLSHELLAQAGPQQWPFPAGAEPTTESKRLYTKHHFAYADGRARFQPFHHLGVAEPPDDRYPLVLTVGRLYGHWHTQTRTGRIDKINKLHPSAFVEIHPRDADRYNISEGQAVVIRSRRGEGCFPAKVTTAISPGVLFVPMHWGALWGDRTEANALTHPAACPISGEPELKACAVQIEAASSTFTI
In short: (§1)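 Single-residue NarB variants were made by site-directed mutagenesis and expressed and purified as for wild type (His6, Co affinity, DEAE, gel filtration). Complex formation with ferredoxin or nitrate was followed by difference absorbance at variant-specific wavelength pairs chosen for signal:noise. The change at saturating nitrate was taken as 100% complex. Kd came from fitting perturbation magnitude against ligand concentration to a single binding isotherm.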

nitrate reductase (NarB) [2] = biological target: T2, nitrate reductase (NarB) (Synechococcus elongatus, UniProt P39458, R84K)
T2 sequence (P39458 15-729 R84K): T1 sequence (P39458 15-729 K144Q) with R70K, Q130K
In short: as §1

nitrate reductase (NarB) [3] = biological target: T3, nitrate reductase (NarB) (Synechococcus elongatus, UniProt P39458, K72R)
T3 sequence (P39458 15-729 K72R): T1 sequence (P39458 15-729 K144Q) with K58R, Q130K
In short: as §1

Work on `O=[N+]([O-])O` [nitrate] yielded a Kd (nitrate reductase (NarB) [1]) of 19 ± 6.8 µM, a Kd (nitrate reductase (NarB) [2]) of 6 ± 1 µM and a Kd (nitrate reductase (NarB) [3]) of 15.5 ± 5 µM.

Source: PMC3741069 (Biochemistry, 2013)
